The source made the active and inactive calls.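 Rule for the calls: active = viability loss with dose, its half-maximal concentration at most ten times the top valid tested dose; inconclusive = flat viability loss of 30 to 70 percent, or poor fit; inactive = the rest.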
System: BJeH fibroblast viability, Alamar Blue fluorescence, 48 h
Experiment: cytotoxicity in BJeH fibroblasts, dose response, counter-screen for Ras selective lethality project, BJeH cells, dry powder, set 2 (AID 493051)
Details: not given
Procedure, shortened: (§1)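 Assay system: BJeH cells, BJ human fibroblasts immortalized with hTERT | Times: 48 h compound treatment at 37 °C, ~16 h dye incubation | Technique: Alamar Blue fluorescence (544 nm ex, 590 nm em)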
With `Cc1onc(C(=O)N2CCN(C(c3ccccc3)c3ccccc3)CC2)c1[N+](=O)[O-]` the AC50 was 7.89 µM.
For `Cc1onc(C(=O)N2CCN(C(c3ccccc3)c3ccc(Cl)cc3)CC2)c1[N+](=O)[O-]` (stereo not given), the AC50 was 0.958 µM.
Molecule `O=C(c1ccc([N+](=O)[O-])o1)N1CCN(C(c2ccccc2)c2ccccc2)CC1` has an AC50 of 17.7 µM.
In the case of `Cc1onc(C(=O)N2CCN(C(c3ccc(Cl)cc3)c3ccc(Cl)cc3)CC2)c1[N+](=O)[O-]`, the AC50 is reported as 0.628 µM.
With `O=C(c1ccc([N+](=O)[O-])o1)N1CCN(C(c2ccc(F)cc2)c2ccc(F)cc2)CC1` the AC50 was 11.8 µM.
Molecule `O=C(NCCNC(c1ccccc1)c1ccccc1)c1ccc([N+](=O)[O-])o1` has an AC50 of 3.33 µM.
Work on `O=C(c1ccc([N+](=O)[O-])o1)N1CCCN(C(c2ccccc2)c2ccccc2)CC1` yielded an AC50 of 63.2 µM.
Work on `COc1ccc(C(c2ccc(OC)cc2)N2CCN(C(=O)c3ccc([N+](=O)[O-])o3)CC2)cc1` yielded an AC50 of 6.29 µM.
`Cc1onc(C(=O)N2CCCN(C(c3ccccc3)c3ccccc3)CC2)c1[N+](=O)[O-]` showed an AC50 of 5.13 µM.
In the case of `Cc1onc(C(=O)N2CCN(C(c3ccc(F)cc3)c3ccc(F)cc3)CC2)c1[N+](=O)[O-]`, the AC50 is reported as 1.49 µM.
For `COc1ccc(C(c2ccc(OC)cc2)N2CCN(C(=O)c3noc(C)c3[N+](=O)[O-])CC2)cc1`, the AC50 was 9.36 µM.

System: not listed separately
Experiment: as above
Details: BJeH fibroblast viability, Alamar Blue fluorescence, 48 h; at 48 µM (top of the series)
Procedure, shortened: as §1
In the case of `Cc1ccc(C(=O)N2CCN(C(c3ccccc3)c3ccccc3)CC2)c([N+](=O)[O-])c1`, the activity change, negative = viability loss is reported as 19.4% (inactive).
In the case of `Cc1onc(C(=O)N2CCN(C(c3ccccc3)c3ccccc3)CC2)c1C`, the activity change, negative = viability loss is reported as 46.9% (inactive).
With `CC(C)c1onc(C(=O)N2CCN(C(c3ccccc3)c3ccccc3)CC2)c1[N+](=O)[O-]` the activity change, negative = viability loss was 18.4% (inactive).
For `Cc1onc(C(=O)N2CCN(C(c3ccccc3)c3ccccc3)CC2)c1Br`, the activity change, negative = viability loss was 22.7% (inactive).
In the case of `O=C(c1noc2ccccc12)N1CCN(C(c2ccccc2)c2ccccc2)CC1`, the activity change, negative = viability loss is reported as 27.9% (inactive).
In the case of `Cc1onc(C(=O)N2CCN(C(c3ccccc3)c3ccccc3)CC2)c1N`, the activity change, negative = viability loss is reported as 5.64% (inactive).
With `Cc1onc(C(=O)N2CCN(C(c3ccccc3)c3ccccc3)CC2)c1NS(C)(=O)=O` the activity change, negative = viability loss was 8.49% (inactive).
With `Cc1onc(C(=O)NCCNC(c2ccccc2)c2ccccc2)c1[N+](=O)[O-]` the activity change, negative = viability loss was -6.54% (inactive).
For `Cc1oc(C)c(C(=O)N2CCN(C(c3ccccc3)c3ccccc3)CC2)c1C`, the activity change, negative = viability loss was 49.1% (inactive).
With `O=[N+]([O-])c1ccc(CN2CCN(C(c3ccccc3)c3ccccc3)CC2)o1` the activity change, negative = viability loss was -9.67% (inactive).
In the case of `Cc1onc(C(=O)N2CCN(C(c3ccncc3)c3ccncc3)CC2)c1[N+](=O)[O-]`, the activity change, negative = viability loss is reported as 4.32% (inactive).
In the case of `CC(=O)Nc1c(C(=O)N2CCN(C(c3ccccc3)c3ccccc3)CC2)noc1C`, the activity change, negative = viability loss is reported as 15.6% (inactive).
With `Cc1onc(C(=O)N2CCN(C(c3ccccn3)c3ccccn3)CC2)c1[N+](=O)[O-]` the activity change, negative = viability loss was -5.34% (inactive).

Same assay, conditions: BJeH fibroblast viability, Alamar Blue fluorescence, 48 h; at 68 µM (top of the series)
With `CCOC(=O)N1CCN(C(=O)c2noc(C)c2[N+](=O)[O-])CC1` the activity change, negative = viability loss was 7.91% (inactive).
For `Cc1onc(C(=O)N2CCOCC2)c1[N+](=O)[O-]`, the activity change, negative = viability loss was 10.9% (inactive).
For `COc1ccccc1N1CCN(C(=O)c2noc(C)c2[N+](=O)[O-])CC1`, the activity change, negative = viability loss was 10.7% (inactive).
For `Cc1cc(C(=O)N2CCN(Cc3ccccc3)CC2)no1`, the activity change, negative = viability loss was 3.96% (inactive).
For `Cc1onc(C(=O)NCc2ccc(F)cc2)c1[N+](=O)[O-]`, the activity change, negative = viability loss was 13.9% (inactive).
In the case of `Cc1onc(C(=O)N2CCN(Cc3ccccc3)CC2)c1[N+](=O)[O-]`, the activity change, negative = viability loss is reported as 7.25% (inactive).

Source: PubChem BioAssay AID493051 (Broad Institute, 2011)
